Data on three compounds can be found in ChEMBL document CHEMBL1135823, “Discovery and SAR of a novel selective and orally bioavailable nonpeptide classical competitive inhibitor class of protein-tyrosine phosphatase 1B” (J Med Chem, 2002).

For series [1], the target named is T1, Tyrosine-protein phosphatase non-receptor type 1 (Homo sapiens, UniProt P18031).
T1 sequence (P18031 whole entry): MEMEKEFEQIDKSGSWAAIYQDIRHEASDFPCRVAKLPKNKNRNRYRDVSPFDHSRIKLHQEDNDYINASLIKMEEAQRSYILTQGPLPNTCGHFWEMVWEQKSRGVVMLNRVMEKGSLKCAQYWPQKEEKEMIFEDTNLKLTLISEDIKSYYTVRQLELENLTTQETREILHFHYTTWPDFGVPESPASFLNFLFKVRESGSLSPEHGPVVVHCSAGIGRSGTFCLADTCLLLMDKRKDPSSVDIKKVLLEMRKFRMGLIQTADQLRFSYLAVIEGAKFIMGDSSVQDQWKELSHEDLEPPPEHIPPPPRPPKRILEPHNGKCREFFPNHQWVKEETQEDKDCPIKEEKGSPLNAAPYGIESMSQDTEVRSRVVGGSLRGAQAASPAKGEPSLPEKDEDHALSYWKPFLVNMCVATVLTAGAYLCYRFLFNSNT
The series can be described thus: Inhibition of human recombinant Protein-tyrosine phosphatase 1B. The procedure, abridged:
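Enzyme is a soluble recombinant human PTP1B (residues 1–321). Ki is measured at pH 5.5 with p-nitrophenyl phosphate (pNPP) as substrate.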

Series [2] addresses T2, Tyrosine-protein phosphatase non-receptor type 2 (Homo sapiens, UniProt P17706).
T2 sequence (P17706 whole entry): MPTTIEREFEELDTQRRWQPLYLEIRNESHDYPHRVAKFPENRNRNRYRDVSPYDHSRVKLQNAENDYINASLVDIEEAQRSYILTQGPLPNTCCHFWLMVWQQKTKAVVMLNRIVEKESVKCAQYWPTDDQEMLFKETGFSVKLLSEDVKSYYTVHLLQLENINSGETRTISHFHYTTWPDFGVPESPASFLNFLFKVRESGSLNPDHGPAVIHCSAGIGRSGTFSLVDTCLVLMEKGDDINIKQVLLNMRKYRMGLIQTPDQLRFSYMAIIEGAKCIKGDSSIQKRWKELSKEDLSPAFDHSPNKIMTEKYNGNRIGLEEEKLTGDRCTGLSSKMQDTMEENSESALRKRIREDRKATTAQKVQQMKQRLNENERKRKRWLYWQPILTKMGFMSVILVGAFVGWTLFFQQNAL
The series is described as follows: Inhibitory effect against inhibitory effect against T cell protein tyrosine phosphatase (TC-PTP) using p-nitrophenyl phosphate as substrate at pH 7.0. The procedure, abridged:
(§1)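 Ki from a pNPP hydrolysis assay with recombinant TC-PTP, run at pH 7.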

Series [3] concerns the target T1, Tyrosine-protein phosphatase non-receptor type 1. The series is described as follows: Inhibitory effect against recombinant human protein-tyrosine phosphatase 1B (PTP1B), using p-nitrophenyl phosphate substrate at pH 5.5.
Series [4] is described as follows: Pharmacokinetic Parameter clearance was reported for Protein Tyrosine Phosphatase 1B. The class given is ADME, organism-based. The following applies: in vivo.
The nature of series [5]: Pharmacokinetic Parameter Vss was reported for Protein Tyrosine Phosphatase 1B. The format is ADME, organism-based. The following applies: in vivo; read-out: Vss.
The nature of series [6]: Pharmacokinetic Parameter half life was reported for Protein Tyrosine Phosphatase 1B. The settings on record: in vivo. The format is ADME, organism-based.
Series [7] has as its target T2, Tyrosine-protein phosphatase non-receptor type 2. The series is described as follows: Inhibition of T cell protein tyrosine phosphatase (TC-PTP) at pH 7.0. The class given is single protein. The procedure, abridged: as §1
The nature of series [8]: Oral bioavailability. The class given is ADME, organism-based. The settings on record: eutheria, in vivo, read-out: f (po).
Series [9] can be described thus: Pharmacokinetic Parameter t1/2 was reported for Protein Tyrosine Phosphatase 1B. The format is ADME, organism-based. The settings on record: in vivo.
Series [10] addresses T3, Receptor-type tyrosine-protein phosphatase C (Homo sapiens, UniProt P08575).
T3 sequence (P08575 whole entry): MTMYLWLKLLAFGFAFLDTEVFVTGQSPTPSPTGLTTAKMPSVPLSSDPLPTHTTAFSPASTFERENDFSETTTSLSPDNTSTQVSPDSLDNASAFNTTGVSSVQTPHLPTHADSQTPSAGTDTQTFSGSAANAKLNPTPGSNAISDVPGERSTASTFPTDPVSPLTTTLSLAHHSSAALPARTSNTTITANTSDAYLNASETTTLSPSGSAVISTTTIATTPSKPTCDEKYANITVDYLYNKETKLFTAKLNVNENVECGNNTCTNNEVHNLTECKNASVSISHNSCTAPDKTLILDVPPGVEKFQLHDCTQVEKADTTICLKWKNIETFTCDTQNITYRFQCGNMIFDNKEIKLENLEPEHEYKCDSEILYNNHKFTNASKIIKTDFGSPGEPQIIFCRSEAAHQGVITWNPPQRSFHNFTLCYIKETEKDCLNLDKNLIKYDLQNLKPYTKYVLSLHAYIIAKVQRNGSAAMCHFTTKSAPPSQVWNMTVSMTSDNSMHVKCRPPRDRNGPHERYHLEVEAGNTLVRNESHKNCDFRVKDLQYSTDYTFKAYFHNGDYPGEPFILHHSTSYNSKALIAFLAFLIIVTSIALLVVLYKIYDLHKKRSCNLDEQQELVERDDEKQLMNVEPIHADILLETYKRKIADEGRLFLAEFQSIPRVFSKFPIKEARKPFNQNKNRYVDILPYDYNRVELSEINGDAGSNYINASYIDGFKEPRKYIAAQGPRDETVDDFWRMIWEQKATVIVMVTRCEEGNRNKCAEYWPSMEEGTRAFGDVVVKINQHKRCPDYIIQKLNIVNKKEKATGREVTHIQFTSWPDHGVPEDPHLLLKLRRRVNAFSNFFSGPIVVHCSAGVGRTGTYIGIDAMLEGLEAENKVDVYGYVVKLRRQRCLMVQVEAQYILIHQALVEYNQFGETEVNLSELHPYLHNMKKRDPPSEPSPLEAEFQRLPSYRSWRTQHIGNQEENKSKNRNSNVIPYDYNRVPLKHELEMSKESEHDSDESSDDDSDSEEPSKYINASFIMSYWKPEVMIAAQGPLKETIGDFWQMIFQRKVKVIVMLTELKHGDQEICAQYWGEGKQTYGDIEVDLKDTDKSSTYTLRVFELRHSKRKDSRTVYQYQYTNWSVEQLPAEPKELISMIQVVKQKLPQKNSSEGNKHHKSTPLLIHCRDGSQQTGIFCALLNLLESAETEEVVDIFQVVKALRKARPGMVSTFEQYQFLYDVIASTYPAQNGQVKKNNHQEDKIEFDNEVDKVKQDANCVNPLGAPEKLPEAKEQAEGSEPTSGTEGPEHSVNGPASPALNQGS
The series can be described thus: Inhibitory effect against human CD45 tyrosine phosphatase using p-nitrophenyl phosphate substrate at a pH 7.0. The procedure, abridged:
(§2)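 Ki from pNPP hydrolysis assays at pH 7 with recombinant PTPs (CD45, LAR, PTPα).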

Series [11] deals with Receptor-type tyrosine-protein phosphatase F (Homo sapiens, UniProt P10586). The series can be described thus: Inhibitory effect against human Protein-tyrosine phosphatase Lar using p-nitrophenyl phosphate substrate at a pH 7.0. The procedure, abridged:
as §2

Series [12] deals with Receptor-type tyrosine-protein phosphatase alpha (Homo sapiens, UniProt P18433). The series can be described thus: Inhibitory effect against human Protein-tyrosine phosphatase alpha (PTPalpha) using p-nitrophenyl phosphate substrate at a pH 7.0. An outline of the steps: as §2

Structures are written as SMILES. pKi: −log10 of the molar value. Where “and” joins values, the source holds several entries; their conditions need not be identical. Equal entries are not always repeated.

Chain of Receptor-type tyrosine-protein phosphatase F (P10586 whole entry): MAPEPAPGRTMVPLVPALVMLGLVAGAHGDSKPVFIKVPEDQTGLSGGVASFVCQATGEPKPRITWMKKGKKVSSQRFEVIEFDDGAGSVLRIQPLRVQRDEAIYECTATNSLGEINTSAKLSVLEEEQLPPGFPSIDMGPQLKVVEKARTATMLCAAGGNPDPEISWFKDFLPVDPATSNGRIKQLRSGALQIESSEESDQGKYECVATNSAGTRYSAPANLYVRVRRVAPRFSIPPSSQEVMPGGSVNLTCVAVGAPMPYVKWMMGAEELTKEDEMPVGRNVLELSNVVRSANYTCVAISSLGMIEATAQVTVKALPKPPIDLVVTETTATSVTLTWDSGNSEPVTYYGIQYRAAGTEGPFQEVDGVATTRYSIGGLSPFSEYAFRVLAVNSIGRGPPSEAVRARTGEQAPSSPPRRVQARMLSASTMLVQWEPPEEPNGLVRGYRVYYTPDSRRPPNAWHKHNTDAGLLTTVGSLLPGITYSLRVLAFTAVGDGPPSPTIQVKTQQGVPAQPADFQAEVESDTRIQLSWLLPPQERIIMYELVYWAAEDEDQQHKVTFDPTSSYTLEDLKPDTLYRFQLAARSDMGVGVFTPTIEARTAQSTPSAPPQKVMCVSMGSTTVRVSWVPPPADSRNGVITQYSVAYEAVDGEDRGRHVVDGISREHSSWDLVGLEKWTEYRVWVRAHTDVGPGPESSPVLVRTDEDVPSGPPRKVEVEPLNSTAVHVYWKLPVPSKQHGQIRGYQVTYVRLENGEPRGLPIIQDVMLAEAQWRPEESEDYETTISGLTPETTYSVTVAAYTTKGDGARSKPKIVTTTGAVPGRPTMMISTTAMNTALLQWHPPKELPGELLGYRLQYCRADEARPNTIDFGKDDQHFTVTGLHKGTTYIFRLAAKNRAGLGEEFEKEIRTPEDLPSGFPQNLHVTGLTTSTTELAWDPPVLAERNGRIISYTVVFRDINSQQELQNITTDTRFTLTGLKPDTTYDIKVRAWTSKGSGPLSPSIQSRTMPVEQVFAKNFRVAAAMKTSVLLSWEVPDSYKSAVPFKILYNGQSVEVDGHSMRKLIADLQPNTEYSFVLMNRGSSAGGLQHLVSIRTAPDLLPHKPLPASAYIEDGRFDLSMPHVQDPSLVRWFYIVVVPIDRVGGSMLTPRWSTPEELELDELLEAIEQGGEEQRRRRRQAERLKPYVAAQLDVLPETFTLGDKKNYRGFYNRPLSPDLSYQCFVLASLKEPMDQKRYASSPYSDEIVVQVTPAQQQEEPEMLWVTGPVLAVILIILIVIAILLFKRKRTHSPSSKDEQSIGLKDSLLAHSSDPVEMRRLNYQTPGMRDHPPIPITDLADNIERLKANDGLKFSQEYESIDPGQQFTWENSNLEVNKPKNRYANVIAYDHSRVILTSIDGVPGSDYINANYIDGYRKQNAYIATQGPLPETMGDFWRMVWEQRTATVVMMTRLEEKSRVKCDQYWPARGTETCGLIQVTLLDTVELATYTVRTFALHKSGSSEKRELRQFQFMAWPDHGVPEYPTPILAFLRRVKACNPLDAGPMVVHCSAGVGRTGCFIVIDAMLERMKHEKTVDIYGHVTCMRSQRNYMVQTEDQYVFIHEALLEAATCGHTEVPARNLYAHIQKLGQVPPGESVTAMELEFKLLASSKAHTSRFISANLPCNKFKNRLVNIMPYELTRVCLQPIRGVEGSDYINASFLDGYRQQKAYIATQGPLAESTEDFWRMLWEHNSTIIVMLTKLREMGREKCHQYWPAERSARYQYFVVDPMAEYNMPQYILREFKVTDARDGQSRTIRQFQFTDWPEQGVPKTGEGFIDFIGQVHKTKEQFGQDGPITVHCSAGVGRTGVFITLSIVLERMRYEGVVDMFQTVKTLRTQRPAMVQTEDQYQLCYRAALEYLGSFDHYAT
Chain of Receptor-type tyrosine-protein phosphatase alpha (P18433 whole entry): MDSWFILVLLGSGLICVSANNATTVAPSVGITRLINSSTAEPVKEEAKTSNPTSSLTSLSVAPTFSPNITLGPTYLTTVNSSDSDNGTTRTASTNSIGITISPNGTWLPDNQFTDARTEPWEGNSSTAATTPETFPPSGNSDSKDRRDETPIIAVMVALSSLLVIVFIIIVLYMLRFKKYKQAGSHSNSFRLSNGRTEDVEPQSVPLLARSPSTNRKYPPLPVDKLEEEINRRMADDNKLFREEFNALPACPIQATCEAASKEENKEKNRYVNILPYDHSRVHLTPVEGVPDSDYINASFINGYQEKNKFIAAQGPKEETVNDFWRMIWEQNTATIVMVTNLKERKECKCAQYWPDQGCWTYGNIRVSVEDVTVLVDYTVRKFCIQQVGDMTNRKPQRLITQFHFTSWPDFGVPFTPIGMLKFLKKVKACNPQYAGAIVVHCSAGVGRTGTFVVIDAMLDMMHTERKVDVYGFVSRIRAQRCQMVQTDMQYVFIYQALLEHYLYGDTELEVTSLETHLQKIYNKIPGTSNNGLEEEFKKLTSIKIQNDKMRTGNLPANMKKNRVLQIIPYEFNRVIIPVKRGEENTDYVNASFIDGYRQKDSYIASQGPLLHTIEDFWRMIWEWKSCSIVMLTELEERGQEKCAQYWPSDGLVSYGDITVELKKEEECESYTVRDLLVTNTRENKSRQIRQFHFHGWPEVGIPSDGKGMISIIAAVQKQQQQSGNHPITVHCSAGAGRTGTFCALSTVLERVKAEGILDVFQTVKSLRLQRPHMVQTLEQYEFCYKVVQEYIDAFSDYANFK

With `O=C(O)C(=O)Nc1sc2c(c1C(=O)O)CCN(Cc1ccc3ccccc3c1)C2`, the pKi (commonly −log10 of the Ki, conventionally taken in molar units) in [1] is 4.38; in series [2], 4.47.

For the compound `O=C(O)C(=O)Nc1sc2c(c1C(=O)O)CCNC2`, the pKi in [3] is 6.54; in series [7], 5.03; in series [1], 5.33. In addition, in series [4], the clearance (in general, the rate of elimination divided by the concentration) amounted to 6.4 mL/min/kg. Moreover, the Vd in series [5] turned out to be 0.9 L/kg. Besides, the half-life (as a rule, the time needed for the level to fall by half in the phase considered) in [6] was determined as 2.8 h. For the same compound, the bioavailability in series [8] amounted to 56%.

Turning to `O=C(O)C(=O)Nc1sc2c(c1C(=O)O)CCN(CCc1ccccc1)C2`, the pKi in series [3] was 6.57; in [10], 2.85; in series [1], 5.49 and 5.14; in [11] it was 2.68; in series [12], 2.68. In addition, in series [4], the clearance was found to be 6.4 mL/min/kg. For the same compound, the Vd in [5] came out at 0.9 L/kg. For the same compound, in [9], the half-life came to 2.82 h. For the same compound, in series [8], the bioavailability worked out at 13%.
